Bioassay records: PubChem, Broad Institute
ERAP1 inh = inhibitors of human ERAP1 aminopeptidase; AID 652197; recombinant ERAP1, Leu-AMC fluorescence, 60 min; Q9NZ08; inhibition, % at 10.7 µM; 340,000 tested, 0.15% active;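 active = mean replicate inhibition of at least 30%, or all replicates individually reaching that 30% level; inactive = mean below 30% and not every replicate reaching it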
Target sequence (Q9NZ08 whole entry, looked up): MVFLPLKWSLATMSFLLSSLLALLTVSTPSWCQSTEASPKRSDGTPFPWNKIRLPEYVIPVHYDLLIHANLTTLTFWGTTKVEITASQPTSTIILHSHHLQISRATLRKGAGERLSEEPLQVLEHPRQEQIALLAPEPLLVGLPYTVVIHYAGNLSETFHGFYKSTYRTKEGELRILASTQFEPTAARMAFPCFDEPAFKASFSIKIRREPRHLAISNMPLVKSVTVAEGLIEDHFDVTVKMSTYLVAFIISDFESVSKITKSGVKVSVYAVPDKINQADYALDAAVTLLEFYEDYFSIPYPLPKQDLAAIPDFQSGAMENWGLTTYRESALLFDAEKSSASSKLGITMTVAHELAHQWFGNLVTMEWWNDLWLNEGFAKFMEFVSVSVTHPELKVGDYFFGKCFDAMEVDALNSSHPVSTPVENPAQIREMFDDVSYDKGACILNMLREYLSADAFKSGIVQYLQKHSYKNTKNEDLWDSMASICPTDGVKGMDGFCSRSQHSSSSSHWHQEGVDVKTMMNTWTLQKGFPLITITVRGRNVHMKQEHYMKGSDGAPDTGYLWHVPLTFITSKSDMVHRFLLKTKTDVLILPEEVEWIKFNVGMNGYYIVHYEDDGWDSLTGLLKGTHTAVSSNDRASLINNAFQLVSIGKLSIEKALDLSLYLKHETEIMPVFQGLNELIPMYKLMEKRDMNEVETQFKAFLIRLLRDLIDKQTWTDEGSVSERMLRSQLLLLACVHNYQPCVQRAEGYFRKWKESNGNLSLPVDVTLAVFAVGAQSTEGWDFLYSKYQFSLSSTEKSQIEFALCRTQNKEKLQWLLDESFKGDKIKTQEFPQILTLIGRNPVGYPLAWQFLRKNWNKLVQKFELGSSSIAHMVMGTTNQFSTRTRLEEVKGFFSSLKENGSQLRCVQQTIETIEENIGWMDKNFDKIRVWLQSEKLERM
FGF22 binding = shifts melting point of recombinant human FGF22; Q9HCT0; AID 651658; recombinant FGF22 thermal shift, SYPRO orange fluorescence; percent of sucrose octasulfate shift, DMSO zero; 340,000 tested, 1.5% active; activity (Tm shift, normalised), % at 9.99 µM;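 active = mean Tm shift, scaled 0 neutral to 100 positive control, at about 1.3% or above, every replicate too, limit read from the data; inconclusive = no clear call, values can overlap the other calls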
Cneo AK release = Cryptococcus neoformans lysis via adenylate kinase release | C. neoformans lysis, adenylate kinase release luminescence, 4 h; normalised: neutral wells 0, clomiphene wells 100 | lysis activity, % at 15 µM | 360,000 tested, 0.2% active;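 active = mean lysis activity across replicates of at least 80%, whatever share of replicates individually reach that level; inactive = mean lysis activity below 80%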
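Material – Cryptococcus neoformans yeast cells · Quantity – 5 × 10^6 yeast cells/mL · Buffer or medium – YPD medium · Compound – single dose · Timing – 4 h static compound exposure, 37 °C, read 1 h post-reagent · Signal – adenylate kinase release luminescence · Read-out basis – lysis from increased AK signal · Benchmarks – Clomiphene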
rRNA inh HTS = selective bacterial rRNA inhibition in E. coli | E. coli WT GFP vs humanized-ribosome RFP mutants, fluorescence, 24 h; active compounds read low; DMSO median 0, no signal -100 | GFP signal change (wild-type ribosome), % (no concentration beside the values) | 350,000 tested, 1.6% active | AID 720706;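 active = significant combined selectivity score with lowered wild-type GFP, culture density cut under 30%, mutant RFP and density less affected; inactive = any of these conditions unmet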
PGC1a acetyl inh = modulators of PGC1a acetylation; U2OS PGC1a acetylation, AlphaScreen anti-acetyl-lysine; with virally co-expressed GCN5 acetyltransferase; inhibition, % at 15.6 µM; 350,000 tested, 0.17% active;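 active = every replicate shows inhibition of at least 40%; inconclusive = mean inhibition at least 40% but some replicate below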
Env fusion inh = HIV envelope-mediated fusion inhibition | inhibition, % at 12.3 µM | HeLa-JRFL Env/CEM21 cell fusion, luciferase | 360,000 tested, 1.1% active;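 active = mean replicate inhibition score of at least 50 and every replicate individually at or above 50; inconclusive = only one of the two criteria met; inactive = mean below 50 and not all replicates reaching 50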
Hits are given with their value; 0 = inactive; ? = inconclusive; - = not tested or not shown; [ ] = remark or other dose. Shown are actives, neighbours in structure and some others; about 3.5% of the full set was active somewhere.

SMILES	ERAP1 inh	FGF22 binding	Cneo AK release	rRNA inh HTS	PGC1a acetyl inh	Env fusion inh
O=C(/C=C/c1ccc(F)cc1)N1CCN(Cc2ccccc2)CC1	0	0	0	0	0	0
CSc1ncccc1C(=O)Nc1ccc2nc(C)sc2c1	0	0	0	0	0	0
CCCCNc1ccc(C(F)(F)F)cc1S(=O)(=O)NCCc1ccc(F)cc1	-	21	0	0	0	72
CC(=O)c1ccc(NC(=O)Nc2ccc([N+](=O)[O-])cc2)cc1	0	0	-	0	-	0
O=C(O)C1CC(=O)N(c2ccc(OCc3ccc(Br)cc3)cc2)C1 (stereo not given)	0	-	0	0	0	0
Cc1nc2cc(Cl)c([N+](=O)[O-])cc2s1	0	0	-	0	-	0
COc1ccc(NC(=O)N(C)C[C@H]2OCCCC[C@H](C)Oc3ccc(NC(=O)C4CCCCC4)cc3C(=O)N([C@@H](C)CO)C[C@@H]2C)cc1	0	0	90.4	0	0	0
COc1ccc(NC(=O)N(C)C[C@H]2OCc3ccccc3-c3c(n(C)c4ccccc34)C(=O)N([C@H](C)CO)C[C@@H]2C)cc1	0	0	111.0	0	0	-
COc1ccccc1CC(NC(C)=O)C(=O)N1CCN(C(=O)c2cccs2)CC1 (stereo not given)	-	-	0	-	0	-
COc1ccc(C(O)C(CN2CCOCC2)c2ccccc2)cc1F (stereo not given)	-	-	0	-	0	0
CCN(CC)C(=O)C1=C(C)N(Cc2ccc(C(C)(C)C)cc2)C(=O)C(CC(=O)NC2CCCCC2)C1 (stereo not given)	0	0	0	-	0	0
O=C(CCN1C(=O)C2C3C=CC(C3)C2C1=O)N1CCCCC1 (stereo not given)	0	43	-	0	0	0
COc1ccccc1C(=O)Nc1ccc(S(=O)(=O)N2CCOCC2)cc1	-	-	0	-	0	-
Cc1cccc(N2C(=O)C(Cl)=C(N3CCOCC3)C2=O)c1	0	0	0	0	81	0
Cc1cccc(S(=O)(=O)N2C[C@@H](O)COC[C@H]3O[C@@H](CC(=O)Nc4ccccc4)CC[C@@H]32)c1	0	0	0	0	0	-
CN(C)/C=C(/C(=O)c1ccc(Cl)c(Cl)c1)S(C)(=O)=O	0	44	0	0	0	0
O=C(COC(=O)c1ccc(O)cc1)Nc1ncc(Cl)cc1Cl	0	44	0	-	-	0
Cc1nc2ccccc2n1Cc1ccc(Br)cc1	0	0	0	-47.0	0	0
COc1ccc(-c2csc(C(C)(O)c3cccc(F)c3)n2)cc1 (stereo not given)	0	0	0	0	0	0
CCOC(=O)CNC(=O)CSc1nnc(NC(=O)c2ccccc2Cl)s1	0	43	0	0	0	0
Cc1c(C(=O)Nc2ccc3c(c2)OCO3)oc2ccccc12	0	0	0	0	-	0
Cc1ccsc1C(=O)Nc1cc(Cl)ccc1-n1cncn1	0	0	0	0	61	-
N/C(=N\OC(=O)Nc1cccc(C(F)(F)F)c1)c1ccno1	0	0	0	-51.2	0	0
O=C(Nc1ccccc1)NC1CCN(CCCN2C(=O)c3ccccc3C2=O)CC1	-	-	0	-	0	-
COc1cccc(CNC(=O)CSc2ccc(-c3ccccn3)nn2)c1	-	0	-	0	0	0
SMILES	ERAP1 inh	FGF22 binding	Cneo AK release	rRNA inh HTS	PGC1a acetyl inh	Env fusion inh
Cc1[nH]c2ccccc2c1C(=O)/C=C/c1ccccc1	-	-	0	-	71	-
CCCCn1c(O)c(N=NC(=O)c2ccncc2)c2cc(Br)ccc21	0	44	0	0	0	0
O=C1C(Cl)=C(N2CCCCCC2)C(=O)N1c1ccc(Br)cc1	0	0	0	0	0	0
O=C(NCc1ccccn1)C(=O)Nc1ccccc1	0	0	0	0	0	0
CCOC(=O)N1CCN(Cc2nc3cc(NC(=O)c4ccco4)ccc3n2CC)CC1	0	0	0	0	-	0
O=C(NC(=S)Nc1ccc(Cc2ccncc2)cc1)c1ccccc1Cl	-	-	0	-	-	0
COc1ccccc1CNC(=O)C[C@@H]1C[C@@H]2c3cc(NC(=O)Nc4ccccc4F)ccc3O[C@@H]2[C@H](CO)O1	0	0	103	0	0	0
OCC1CCCN(C2CCN(Cc3nc(Cc4cccc(C(F)(F)F)c4)no3)CC2)C1 (stereo not given)	0	43	-	0	0	0
CCN(CC)S(=O)(=O)c1ccc(NC(=O)c2cccs2)cc1	0	43	0	0	0	0
COc1ccc(OC(=O)N(C)C[C@@H]2OCc3ccccc3-c3ccccc3C(=O)N([C@H](C)CO)C[C@H]2C)cc1	0	0	0	0	0	0
Cc1ccc(NC(=O)COc2cccc(/C=C3\SC(=S)N(CCC(=O)O)C3=O)c2)cc1Cl	0	0	-	0	0	0
O=C([C@@H]1N[C@@H]2c3ccc(-c4ccc(F)cc4)c(=O)n3C[C@@H]2[C@H]1CO)N1CCOCC1	0	0	0	0	-	-
Cc1cccc(CNc2ncnc3ccc(-c4ccc5c(c4)OCO5)cc23)c1	0	0	0	0	-	?
O=C(Cn1ccc(=O)[nH]c1=O)Nc1ccc(O)c([N+](=O)[O-])c1	0	43	0	0	0	0
CC1CC(C)CN(CCCCOc2ccc([N+](=O)[O-])cc2)C1 (stereo not given)	-	-	0	-	0	0
Cc1cc(=O)oc2c3c(cc(OCC(=O)N[C@@H](Cc4ccccc4)C(=O)O)c12)OC(C)(C)CC3	0	0	0	-31	0	-
c1cn2c(NC3CCCCC3)c(-c3ccc(SC4CCCCC4)cc3)nc2cn1	0	0	0	0	0	0
Cc1ccc(C(=O)NNc2c3ccccc3nc3ccccc23)cc1	0	0	0	0	0	0
CCn1cc([N+](=O)[O-])c(C(=O)N2N=C(c3ccc(O)c(OC)c3)CC2c2ccccc2O)n1 (stereo not given)	0	0	0	0	0	0
CC(C)=CC(=O)OCC(=O)Nc1ccc(SC(F)F)cc1	0	44	-	-	0	0
O=C(c1ccccn1)N1CCN(S(=O)(=O)c2ccccc2)CC1	0	43	0	0	0	0
O=C(NNC(=O)c1ccc2ccccc2c1)c1ccc(Cl)c(Cl)c1	0	0	0	0	0	-
CO[C@@H](CN(C)S(=O)(=O)c1cccc(Cl)c1)[C@H](C)CN([C@@H](C)CO)S(=O)(=O)c1ccc(Cl)cc1	0	0	0	0	0	0
COc1ccc2oc(=Nc3cccc(F)c3)c(C(N)=O)cc2c1	0	0	-	0	-	0
CC(C)C[C@@H](COCc1ccc(C(F)(F)F)cc1)N1CCN(C(=O)c2ccc(C(F)(F)F)cc2)CCC1=O	-	0	-	0	-	0
O=C(Cc1ccccc1)Nc1ccccc1N1CCN(c2ccccc2)CC1	0	0	0	-23	0	-
Cc1cccc(C)c1NC(=O)CSc1nc(-c2ccco2)cc(C(F)(F)F)n1	0	0	0	0	0	-
COc1ccc(CCNC(=O)CCCn2c(=S)[nH]c3ccsc3c2=O)cc1OC	0	43	0	0	0	0
